The record followed here is ChEMBL document CHEMBL5634203, “A Tiny Pocket Packs a Punch: Leveraging Pyridones for the Discovery of CNS-Penetrant Aza-indazole IRAK4 Inhibitors” (ACS Med Chem Lett, 2024).

In brackets after ≈: the same amount, converted by molar mass.

Data set [1] is described as follows: Lipophilicity, log D of the compound at pH 7.4. The settings on record: buffer. It is filed as physicochemical.
The nature of data set [2]: Kinetic solubility of compound in DMSO at pH 6.8 incubated for 24 hrs. As to conditions: read-out: Kinetic_solubility. The class given is physicochemical. Put shortly: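 Kinetic solubility assay at pH 6.8. Arithmetic mean of at least two experiments.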
Data set [3] in a line: Intrinsic clearance in human liver microsomes. It is filed as ADME, Microsome. As to conditions: read-out: CLH. Put shortly: (§1)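 Intrinsic clearance measured in human liver microsomes and in human hepatocytes and reported as scaled values. Arithmetic mean of at least two experiments.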
Data set [4] is described as follows: Intrinsic clearance in human hepatocytes. The class given is ADME, cell-based, Hepatocyte. In a few lines:
as §1

A short description of data set [5]: Unbound brain-to-plasma concentration ratio in Sprague-Dawley rat brain at 1 mg/kg, iv by LC-MS/MS analysis. The class given is ADME, organism-based. The settings on record: read-out: K(p,uu,brain). Put shortly: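 Male Sprague Dawley rats dosed by infusion as a cassette. Total drug measured in brain (Cb) and plasma (Cp). Kpu,u calculated as (Cb×Fub)/(Cp×Fup), using the unbound fractions in brain and in plasma.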

The nature of data set [6]: Clearance in Sprague-Dawley rat measured for 4 hrs by LC-MS/MS analysis. The class given is ADME. As to conditions: in vivo. Put shortly: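 Male Sprague Dawley rats dosed by infusion. Clearance measured during the cassette Kpu,u procedure.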
The test system of data set [7] is Mus musculus. As to the kind of experiment: Anti-inflammatory activity in po dosed C57BL/6 mouse assessed reduction in LPS-induced IL-1beta level in plasma preincubated with compound for 60 mins followed by LPS-induction and measured after 90 mins by ELISA analysis. The class given is functional, organism-based. As to conditions: dose 10-100 mg/kg, time 150.0 min. Put shortly: (§2)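 Mice dosed orally with vehicle (0 mpk) or 10, 30 or 100 mpk, 60 min before intraperitoneal LPS. Cytokine levels and free drug concentration in plasma and brain taken 90 min after LPS. Each dose group compared by one-way ANOVA with the vehicle group given i.p. LPS.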
For orientation: In an ELISA, binding on a coated surface is turned into a signal by an enzyme label.

The test system of data set [8] is Mus musculus. The experiment in a line: Anti-inflammatory activity in po dosed C57BL/6 mouse assessed reduction in LPS-induced TNFalpha level in plasma preincubated with compound for 60 mins followed by LPS-induction and measured after 90 mins by ELISA analysis. The settings on record: dose 10-100 mg/kg, time 150.0 min. It is filed as functional, organism-based. In a few lines: as §2

For data set [9], the system named is Mus musculus. The experiment in a line: Anti-inflammatory activity in po dosed C57BL/6 mouse assessed reduction in LPS-induced MCP-1 level in plasma preincubated with compound for 60 mins followed by LPS-induction and measured after 90 mins by ELISA analysis. It is filed as functional, organism-based. As to conditions: dose 10-100 mg/kg, time 150.0 min. In a few lines: as §2

Data set [10] relates to Mus musculus. The experiment in a line: Anti-inflammatory activity in po dosed C57BL/6 mouse assessed reduction in LPS-induced KC-GRO level in plasma preincubated with compound for 60 mins followed by LPS-induction and measured after 90 mins by ELISA analysis. The class given is functional, organism-based. The settings on record: dose 10-100 mg/kg, time 150.0 min. In a few lines:
as §2

Data set [11] relates to Mus musculus. As to the kind of experiment: Anti-inflammatory activity in po dosed C57BL/6 mouse assessed reduction in LPS-induced IL-6 level in plasma preincubated with compound for 60 mins followed by LPS-induction and measured after 90 mins by ELISA analysis. It is filed as functional, organism-based. As to conditions: dose 10-100 mg/kg, time 150.0 min. In a few lines: as §2

In data set [12] the test system is Mus musculus. As to the kind of experiment: Anti-inflammatory activity in po dosed C57BL/6 mouse assessed reduction in LPS-induced IL-1beta level in brain preincubated with compound for 60 mins followed by LPS-induction and measured after 90 mins by ELISA analysis. It is filed as functional, organism-based. As to conditions: dose 10-100 mg/kg, time 150.0 min. Put shortly: as §2

Data set [13] concerns Mus musculus. The experiment in a line: Anti-inflammatory activity in po dosed C57BL/6 mouse assessed reduction in LPS-induced TNFalpha level in brain preincubated with compound for 60 mins followed by LPS-induction and measured after 90 mins by ELISA analysis. It is filed as functional, organism-based. The settings on record: dose 10-100 mg/kg, time 150.0 min. Put shortly: as §2

Data set [14] has as its system Mus musculus. As to the kind of experiment: Anti-inflammatory activity in po dosed C57BL/6 mouse assessed reduction in LPS-induced MCP-1 level in brain preincubated with compound for 60 mins followed by LPS-induction and measured after 90 mins by ELISA analysis. It is filed as functional, organism-based. The settings on record: dose 10-100 mg/kg, time 150.0 min. In a few lines: as §2

Data set [15] relates to Mus musculus. As to the kind of experiment: Anti-inflammatory activity in po dosed C57BL/6 mouse assessed reduction in LPS-induced KC-GRO level in brain preincubated with compound for 60 mins followed by LPS-induction and measured after 90 mins by ELISA analysis. The settings on record: dose 10-100 mg/kg, time 150.0 min. The class given is functional, organism-based. In a few lines: as §2

The subject of data set [16] is Mus musculus. As to the kind of experiment: Anti-inflammatory activity in po dosed C57BL/6 mouse assessed reduction in LPS-induced IL-6 level in brain preincubated with compound for 60 mins followed by LPS-induction and measured after 90 mins by ELISA analysis. The class given is functional, organism-based. The settings on record: dose 10-100 mg/kg, time 150.0 min. In a few lines:
as §2

Data set [17] concerns Mus musculus. As to the kind of experiment: Anti-inflammatory activity in po dosed C57BL/6 mouse assessed increase in LPS-induced IL-10 level in plasma preincubated with compound for 60 mins followed by LPS-induction and measured after 90 mins by ELISA analysis. As to conditions: dose 10-100 mg/kg, time 150.0 min.
The nature of data set [18]: Plasma protein binding in rat assessed as unbound fraction. The class given is ADME, cell-free.
A short description of data set [19]: Plasma protein binding in human assessed as unbound fraction. The class given is ADME, cell-free.

Compound `CC(C)Oc1cc2nn(C34COC(C)(C3)C4)cc2cc1C(=O)Nc1cccn(C)c1=O` displayed a logD in data set [1] of 2.16. Further, the solubility kinetic at 24 h in [2] is 58 µg/mL (≈ 137 µM). Further, the microsomal CLint in [3] worked out at 7.07 µL/min/mg. The compound also showed a CLH in [4] of 3.43 µL/min/mg. In data set [5], the Kp uu is 1. For the same compound, the clearance in [6] is 11.2 mL/min/kg. Also, the Activity entry with Mus musculus [7], in the data set on Mus musculus [8], in the data set with Mus musculus [9], in the data set on Mus musculus [10], in the data set with Mus musculus [11] and in the data set on Mus musculus [12] was “Dose-Dependent Effect” throughout. For the same compound, the Activity entry in the data set on Mus musculus [13], in the data set with Mus musculus [14], with Mus musculus [15], with Mus musculus [16] and in the data set with Mus musculus [17] was “Dose-Dependent Effect” each time.

In turn, `CC(C)Oc1nc2nn(C34COC(C)(C3)C4)cc2cc1C(=O)Nc1cccn([C@H]2C[C@H]2F)c1=O` yielded a logD in data set [1] of 2.54. Moreover, the solubility kinetic at 24 h in [2] was determined as 25 µg/mL (≈ 53.5 µM). Moreover, the microsomal CLint in data set [3] is < 5.3 µL/min/mg. Besides, in data set [4], the CLH was found to be 3 µL/min/mg. Further, in data set [5], the Kp uu worked out at 0.7. In addition, the clearance in [6] was determined as 43 mL/min/kg. In addition, the fraction unbound in [18] was determined as 0.0718; in data set [19], 0.0594.

In the case of `CC(C)Oc1cc2nn(C34COC(C)(C3)C4)cc2cc1C(=O)Nc1cccn([C@H]2C[C@H]2F)c1=O`, the logD in data set [1] is 2.74. The solubility kinetic at 24 h in data set [2] turned out to be 56 µg/mL (≈ 120 µM). Further, in data set [3], the microsomal CLint is < 5.3 µL/min/mg. This compound yielded a CLH in data set [4] of 3.8 µL/min/mg. In addition, the fraction unbound in [18] came to 0.047; in data set [19] it was 0.0232.

Regarding `CC(C)Oc1nc2nn(C34COC(C)(C3)C4)cc2cc1C(=O)Nc1cccn([C@@H]2C[C@@H]2F)c1=O`, the logD in data set [1] was determined as 2.61. Moreover, in [2], the solubility kinetic at 24 h worked out at 6.6 µg/mL (≈ 14.1 µM). The microsomal CLint in [3] is < 5.3 µL/min/mg. This compound also had a CLH in data set [4] of 3.3 µL/min/mg. Besides, the results for the fraction unbound in data set [18] and in data set [19] were 0.083 and 0.0127, respectively.

Broadly, the logD is the decadic logarithm of the distribution of all forms, ionised or not, between an organic phase and buffer at a given pH. The term clearance denotes the volume of plasma or blood freed of the substance per unit of time. A high value points to a high capacity for elimination. The fraction unbound is free concentration divided by total concentration.
